Here are results for twelve compounds from ChEMBL document CHEMBL3400140, “Design, synthesis, and structure-activity relationships of 1-ethylpyrazole-3-carboxamide compounds as novel hypoxia-inducible factor (HIF)-1 inhibitors” (Bioorg Med Chem, 2015).

Assay [1] in a line: Inhibition of cell proliferation of human HT1080 cells after 72 hrs by WST-8 dye based cell counting assay. Type of assay: functional. The conditions noted are these: HT-1080, 72 h. The essentials:
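HT1080 cells seeded at 1.0 × 10³/well and kept under hypoxia (1% O₂); growth read 72 h after compound addition with WST-8 reagent, absorbance at 450 nm.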
On the technique in general: Tetrazolium assays rely on reduction of a dye to a coloured formazan, in cell work by metabolically active cells.

The target of assay [2] is T1, Hypoxia inducible factors; HIF-1-alpha, HIF-2-alpha (Homo sapiens, UniProt Q16665+Q99814). The experiment in a line: Inhibition of HIF1 in human HT1080 cells transfected with 5xHRE/pGL3/VEGF/E1b reporter plasmid pre-incubated for 1 hr followed by incubation under hypoxia conditions for 24 hrs by HRE-driven luciferase reporter gene assay. It is filed as cell-based. To be noted: for IC50: ht-1080. Background: A reporter such as luciferase makes a cellular process visible.

Assay [3] relates to HT-1080. Description: Inhibition of cell migration of scratched human HT1080 cells monolayers at 100 uM after 48 hrs by phase contrast microscopy based wound-healing assay. It is filed as functional.
Assay [4] concerns HT-1080. Description: Effect on HIF-1beta gene expression in human HT1080 cells up to 100 uM after 4 hrs by real time PCR method. It is filed as functional, cell-based. The essentials:
(§1)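 HT1080 cells treated 4 h with compound; mRNA of CAIX, HIF-1a and HIF-1b quantified by real-time PCR, normalized to 18S rRNA and expressed relative to DMSO-treated cells.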

The target in assay [5] is T1, Hypoxia inducible factors; HIF-1-alpha, HIF-2-alpha. Description: Inhibition of HIF1-mediated carbonic anhydrase 9 gene expression in human HT1080 cells at 1 to 100 uM after 4 hrs by real time PCR method. It is filed as cell-based. The conditions noted are these: HT-1080. The essentials: as §1
(Real-time PCR tracks product formation cycle by cycle.)

Assay [6] relates to HT-1080. Description: Effect on HIF-1alpha gene expression in human HT1080 cells up to 100 uM after 4 hrs by real time PCR method. It is filed as functional, cell-based. The essentials: as §1
The target in assay [7] is T1, Hypoxia inducible factors; HIF-1-alpha, HIF-2-alpha. Description: Inhibition of HIF1-mediated carbonic anhydrase 9 gene expression in human HT1080 cells at 100 uM after 16 hrs by real time PCR method. It is filed as cell-based. To be noted: HT-1080. The essentials: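 HT1080 cells exposed to compounds at 100 µM for 16 h; CAIX mRNA measured by quantitative PCR normalized to 18S rRNA, expressed relative to the normoxic value.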

In general, IC50 refers to the concentration that inhibits the measured activity by half. A lower IC50 goes with greater potency in that assay.

Active and inactive are the calls of the source. The calls are words filed in the database; no cut-off is given here.

In the case of `CCn1cc(NC(=O)c2ccc(Cn3nc(C)cc3C)o2)c(C(N)=O)n1`, the concentration for half-maximal inhibition (IC50) in assay [1] stood at 15.1 µM; in assay [2] it was 19.1 µM. Also, the inhibition result in assay [2] (HT-1080) and in assay [5] was “Dose-dependent effect” in each case. The inhibition entry in assay [3] was “Active”. Further, the outcome in assay [4] and in assay [6] was inactive.
Take `CCn1cc(NC(=O)c2ccc(Cn3nc(C)c(Br)c3C)o2)c(C(N)=O)n1`: the IC50 is 7 µM in assay [1] and 8.1 µM in assay [2]. Further, the inhibition entry in assay [3] and in assay [7] was “Active” throughout.
Regarding `CCn1cc(NC(=O)c2ccc(Cn3nc(C)c(Cl)c3C)o2)c(C(N)=O)n1`, the IC50 in assay [1] amounted to 7.4 µM; in assay [2] it was 8.7 µM. The inhibition result in assay [3] and in assay [7] was “Active” in each case.
Take `CCn1cc(NC(=O)c2ccc(Cc3c(C)noc3C)o2)c(C(N)=O)n1`: the half-inhibitory concentration (IC50) in assay [1] and in assay [2] was greater than 100 µM in each case.
In the case of `CCn1ncc(NC(=O)c2ccc(Cn3nc(C)cc3C)o2)c1C(N)=O`, the IC50 in assay [1] and in assay [2] was greater than 100 µM each time. Also, in assay [7], the inhibition entry was “inactive”.
On to `Cc1cc(C)n(Cc2ccc(C(=O)Nc3cnn4c3C(=O)NCC4)o2)n1`, for which the IC50 in assay [1] and in assay [2] was greater than 100 µM each time.
`CCn1cc(NC(=O)c2ccc(Cn3nc(C)cc3C)s2)c(C(N)=O)n1`: the IC50 in assay [1] and in assay [2] was greater than 100 µM in each case.
As for `CCn1cc(NC(=O)c2cccc(Cn3nc(C)cc3C)c2)c(C(N)=O)n1`, the half-maximal inhibitory concentration (IC50) in assay [1] was 50.2 µM; in assay [2] it was 72 µM.
For `CCn1cc(NC(=O)c2ccc(Cn3cccn3)o2)c(C(N)=O)n1`, in that order: 75.1 µM and 81.8 µM.
For `CCn1cc(NC(=O)c2ccc(Cn3nc(C)cc3C)o2)c(C(=O)NC)n1`, in that order: 18.1 µM and 19.4 µM.
The corresponding values for `CCn1cc(NC(=O)c2ccc(Cn3nc(C)cc3C)o2)c(C(=O)N(C)C)n1` are 75 µM and greater than 100 µM.
For `Cc1cc(C)n(Cc2ccc(C(=O)Nc3c[nH]nc3C(N)=O)o2)n1`, the half-inhibitory concentration (IC50) in assay [1] was determined as 66.6 µM; in assay [2], 71.6 µM.
